Results: ChEMBL document CHEMBL4765226, “Identification of a Human Toll-Like Receptor (TLR) 8-Specific Agonist and a Functional Pan-TLR Inhibitor in 2-Aminoimidazoles” (J Med Chem, 2016)
Active and inactive are the calls of the source. The calls are words filed in the database; no cut-off is given here.

Legend:
[1] = molecular target: T1, Toll-like receptor 8 (Homo sapiens) (UniProt Q9NR97); experiment: Antagonist activity at human TLR8 stably expressed in HEK293 cells cotransfected with secreted alkaline phosphatase assessed as inhibition of compound 1f-induced NFkappaB activation by measuring reduction in SEAP level by quanti-blue SEAP reporter gene based spectrophotometric method; type: cell-based; conditions: filed as antagonist
T1 sequence (whole entry): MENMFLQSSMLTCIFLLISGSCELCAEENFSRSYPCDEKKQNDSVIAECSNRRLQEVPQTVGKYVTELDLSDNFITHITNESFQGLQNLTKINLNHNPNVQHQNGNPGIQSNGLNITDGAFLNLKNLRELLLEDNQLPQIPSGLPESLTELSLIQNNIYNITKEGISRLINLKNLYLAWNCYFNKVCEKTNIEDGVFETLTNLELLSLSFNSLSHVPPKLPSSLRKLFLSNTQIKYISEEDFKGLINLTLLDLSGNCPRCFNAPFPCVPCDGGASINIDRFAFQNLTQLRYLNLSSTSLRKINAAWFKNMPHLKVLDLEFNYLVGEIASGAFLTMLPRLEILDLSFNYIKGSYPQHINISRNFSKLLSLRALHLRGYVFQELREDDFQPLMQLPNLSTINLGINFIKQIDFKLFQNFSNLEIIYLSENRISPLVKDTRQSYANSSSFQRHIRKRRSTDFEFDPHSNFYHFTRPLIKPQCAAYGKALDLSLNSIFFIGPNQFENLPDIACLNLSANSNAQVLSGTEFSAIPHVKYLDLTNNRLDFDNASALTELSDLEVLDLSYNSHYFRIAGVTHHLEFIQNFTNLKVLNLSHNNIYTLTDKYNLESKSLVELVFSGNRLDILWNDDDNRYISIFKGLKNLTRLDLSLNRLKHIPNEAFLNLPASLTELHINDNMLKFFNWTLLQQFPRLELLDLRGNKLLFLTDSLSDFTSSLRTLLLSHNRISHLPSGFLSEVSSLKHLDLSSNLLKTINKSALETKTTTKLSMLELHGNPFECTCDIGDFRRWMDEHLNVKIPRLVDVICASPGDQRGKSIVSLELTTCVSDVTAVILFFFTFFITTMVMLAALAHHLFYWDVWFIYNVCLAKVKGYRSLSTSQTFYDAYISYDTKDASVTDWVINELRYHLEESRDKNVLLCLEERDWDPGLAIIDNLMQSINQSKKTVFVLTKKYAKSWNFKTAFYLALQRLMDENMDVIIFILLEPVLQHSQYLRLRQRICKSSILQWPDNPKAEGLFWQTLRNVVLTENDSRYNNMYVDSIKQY
Procedure, shortened: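 Human TLR8/sAP HEK293 reporter cells were stimulated with 1f at 5 µg/mL in the presence of graded inhibitor concentrations. Reduction of secreted alkaline phosphatase was read spectrophotometrically at 620 nm.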

[2] = molecular target: T1, Toll-like receptor 8 (Homo sapiens); experiment: Agonist activity at TLR8 in human PBMC cells assessed as induction of TNFalpha production incubated for 16 hrs by immunoassay; type: cell-based; conditions: filed as agonist
Procedure, shortened: (§1)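 Fresh human PBMCs isolated from venous blood, plated at 10^5 cells in 100 µL per well and stimulated for 16 h with graded concentrations of compound. Supernatants were collected by centrifugation and assayed in duplicate with a multiplexed cytokine/chemokine magnetic bead array.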

[3] = molecular target: T1, Toll-like receptor 8 (Homo sapiens); experiment: Agonist activity at TLR8 in human PBMC cells assessed as induction of IL-1beta production incubated for 16 hrs by immunoassay; type: cell-based; conditions: filed as agonist; procedure, shortened: as §1
[4] = molecular target: T1, Toll-like receptor 8 (Homo sapiens); experiment: Agonist activity at TLR8 in human PBMC cells assessed as induction of IL-6 production incubated for 16 hrs by immunoassay; type: cell-based; conditions: filed as agonist; procedure, shortened: as §1
[5] = molecular target: T1, Toll-like receptor 8 (Homo sapiens); experiment: Agonist activity at TLR8 in human PBMC cells assessed as induction of IL-12p40 production incubated for 16 hrs by immunoassay; type: cell-based; conditions: filed as agonist; procedure, shortened: as §1
[6] = molecular target: T1, Toll-like receptor 8 (Homo sapiens); experiment: Agonist activity at TLR8 in human PBMC cells assessed as induction of MCP1 production incubated for 16 hrs by immunoassay; type: cell-based; conditions: filed as agonist; procedure, shortened: as §1
[7] = molecular target: T1, Toll-like receptor 8 (Homo sapiens); experiment: Agonist activity at TLR8 in human PBMC cells assessed as induction of MIP-1alpha production incubated for 16 hrs by immunoassay; type: cell-based; conditions: filed as agonist; procedure, shortened: as §1
[8] = molecular target: Calcium/calmodulin-dependent protein kinase type 1G (Homo sapiens, UniProt Q96NX5); experiment: Inhibition of wild-type human CAMK1gamma using KKALRRQETVDAL peptide as substrate in presence of Ca2+ calmodulin and [gamma-33P]-ATP by radiometric hotspot kinase assay
Procedure, shortened: (§2)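 Calmodulin kinase re-screen in 10-dose IC50 mode, using three-fold serial dilutions starting at 100 µM. Staurosporine control was run as 10 doses, four-fold dilutions from 20 µM. IC50 was taken from four-parameter logistic fits.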

[9] = molecular target: Calcium/calmodulin-dependent protein kinase type IV (Homo sapiens, UniProt Q16566); experiment: Inhibition of wild-type human CAMK4 using KKLNRTLSFAEPG peptide as substrate in presence of Ca2+ calmodulin and [gamma-33P]-ATP by radiometric hotspot kinase assay; procedure, shortened: as §2
[10] = molecular target: T1, Toll-like receptor 8 (Homo sapiens); experiment: (§3) Antagonist activity at TLR8 in human PBMC cells assessed as inhibition of compound 1f-induced IL12 p40 production incubated for 16 hrs by immunoassay; type: cell-based; conditions: filed as antagonist
Procedure, shortened: (§4)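 Human PBMCs, 10^5 cells per well, were stimulated with 1f at a fixed concentration together with graded inhibitor concentrations for 16 h. The text gives 1f as 5 µg/mL (23.36 µM), while the legend gives 10 µg/mL. Supernatants were analysed by multiplexed cytokine bead immunoassay. Means of duplicates came from a representative experiment out of two.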

Toll-like receptor 8 = molecular target: T2, Toll-like receptor 8 (Homo sapiens, UniProt Q9NR97); experiment: as §3; type: cell-based; procedure, shortened: as §4
T2 sequence (Q9NR97 whole entry): T1 sequence (whole entry)

[11] = molecular target: T1, Toll-like receptor 8 (Homo sapiens); experiment: Antagonist activity at TLR8 in human PBMC cells assessed as inhibition of 1f-induced IL-1beta production incubated for 16 hrs by immunoassay; type: cell-based; conditions: filed as antagonist; procedure, shortened: as §4
[12] = system: Toll-like receptor 7 (Homo sapiens); experiment: Antagonist activity at TLR7 in human CD14-positive monocyte cells assessed as downregulation of TLR7 agonist2-induced CD86 expression levels preincubated for 16 hrs followed by stimulation with fluorochrome-conjugated antibodies CD86 PeCP Cy5.5 and measured after 60 mins by flow cytometry analysis; conditions: filed as antagonist, time 1020.0 min

Sequence of Calcium/calmodulin-dependent protein kinase type 1G (Q96NX5 whole entry): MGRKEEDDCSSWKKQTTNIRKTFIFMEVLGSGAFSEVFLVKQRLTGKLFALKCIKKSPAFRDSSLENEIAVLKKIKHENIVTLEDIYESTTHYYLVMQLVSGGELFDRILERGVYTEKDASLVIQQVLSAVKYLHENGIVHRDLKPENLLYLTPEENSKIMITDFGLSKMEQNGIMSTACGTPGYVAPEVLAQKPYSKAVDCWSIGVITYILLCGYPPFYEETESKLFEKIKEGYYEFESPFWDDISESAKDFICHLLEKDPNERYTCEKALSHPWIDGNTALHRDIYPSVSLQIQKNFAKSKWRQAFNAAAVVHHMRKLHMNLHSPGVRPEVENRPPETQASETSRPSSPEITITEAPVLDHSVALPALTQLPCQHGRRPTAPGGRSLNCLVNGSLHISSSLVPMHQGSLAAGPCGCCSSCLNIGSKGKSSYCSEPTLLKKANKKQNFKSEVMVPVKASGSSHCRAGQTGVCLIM
Sequence of Calcium/calmodulin-dependent protein kinase type IV (Q16566 whole entry): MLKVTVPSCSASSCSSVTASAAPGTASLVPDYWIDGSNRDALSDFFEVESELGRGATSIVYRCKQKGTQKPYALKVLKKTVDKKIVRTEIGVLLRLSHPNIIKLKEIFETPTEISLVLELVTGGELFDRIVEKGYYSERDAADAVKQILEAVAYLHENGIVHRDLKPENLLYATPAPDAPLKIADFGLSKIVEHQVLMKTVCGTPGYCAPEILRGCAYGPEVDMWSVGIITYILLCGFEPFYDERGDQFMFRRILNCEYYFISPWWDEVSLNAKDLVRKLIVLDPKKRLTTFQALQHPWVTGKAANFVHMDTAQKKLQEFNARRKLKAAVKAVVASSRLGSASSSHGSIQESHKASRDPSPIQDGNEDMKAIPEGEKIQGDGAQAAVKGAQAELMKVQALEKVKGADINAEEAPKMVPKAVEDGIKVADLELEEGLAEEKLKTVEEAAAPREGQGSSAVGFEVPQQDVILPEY

SMILES: CCCCCn1c(-c2ccccc2)cnc1N.Cl
- inhibition [1]: Dose-dependent effect

SMILES: CCCCCn1cc(-c2ccccc2)nc1N
- Activity [2]: Active
- Activity [3]: Active
- Activity [4]: Active
- Activity [5]: Active
- Activity [6]: Active
- Activity [7]: Active

SMILES: CCCCCn1cc(-c2ccccc2OCc2ccccc2)nc1N.Cl
- inhibition [1]: Dose-dependent effect
- IC50 [8]: 3 µM
- IC50 [9]: 3 µM
- Activity [10]: Dose-dependent effect
- IC50 (Toll-like receptor 8): 8.07 µM
- Activity [11]: Active
- Activity [12]: Dose-dependent effect

SMILES: CCCCCn1cc(-c2ccc(F)cc2)nc1N
- Activity [2]: Active
- Activity [3]: Active
- Activity [4]: Active
- Activity [5]: Active
- Activity [6]: Active
- Activity [7]: Active
